Test results as given in ChEMBL document CHEMBL4257584, “Sterol 14α-Demethylase Structure-Based Optimization of Drug Candidates for Human Infections with the Protozoan Trypanosomatidae” (J Med Chem, 2018).

Test system: not listed separately
Test: Lipophilicity, log P of the compound
Type: physicochemical
Conditions: octanol/water

SMILES	logP
O=C(N[C@@H](Cn1ccnc1)c1cnc(-c2ccc(F)cc2)cc1Cl)c1ccc(-c2nnc(-c3ccccc3)o2)cc1	4.93

Test system: Trypanosoma cruzi
Test: Antiparasitic activity against GFP-expressing Trypanosoma cruzi Tulahuen amastigote formss infected in cardiomyocytes assessed as reduction in rate of parasite multiplication within infected cardiomyocytes measured at 72 hrs post infection by fluorescence microscopy
Type: functional, organism-based
Conditions: not given
Outline: (§1)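 GFP-expressing trypomastigotes (Tulahuen or Y strain) infect cardiomyocyte monolayers at 10 parasites per cell, in DMEM + 10% FBS. Unbound parasites are washed off. At 24 h of infection, inhibitors at 0.5–25 nM in DMSO/DMEM are added and cultured 48 h. Read-out is at 72 h post-infection as GFP fluorescence (RFU) after PBS wash; microscopy uses paraformaldehyde fixation, DAPI and phalloidin stain. Triplicate.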

SMILES	EC50
O=C(N[C@@H](Cn1ccnc1)c1ccc(Cl)cc1Cl)c1ccc(-c2nnc(-c3ccccc3)o2)cc1	1.3 nM

Molecular target: Sterol 14-alpha demethylase (Trypanosoma cruzi (strain CL Brener), UniProt Q7Z1V1)
Test: Binding affinity to Trypanosoma cruzi Y CYP51A expressed in Escherichia coli
Conditions: not given
Outline: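 Recombinant CYP51A from Y strain T. cruzi, expressed in E. coli and purified, titrated spectrally at 0.5 μM P450 in 5 cm path cuvettes with ligand over 0.1–1 μM. Type of absorbance change in difference spectra Δ(A430-A411) plotted against ligand concentration. Apparent Kd obtained by fitting to the Morrison quadratic tight-binding equation by nonlinear regression.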

Sterol 14-alpha demethylase, sequence (Q7Z1V1 whole entry): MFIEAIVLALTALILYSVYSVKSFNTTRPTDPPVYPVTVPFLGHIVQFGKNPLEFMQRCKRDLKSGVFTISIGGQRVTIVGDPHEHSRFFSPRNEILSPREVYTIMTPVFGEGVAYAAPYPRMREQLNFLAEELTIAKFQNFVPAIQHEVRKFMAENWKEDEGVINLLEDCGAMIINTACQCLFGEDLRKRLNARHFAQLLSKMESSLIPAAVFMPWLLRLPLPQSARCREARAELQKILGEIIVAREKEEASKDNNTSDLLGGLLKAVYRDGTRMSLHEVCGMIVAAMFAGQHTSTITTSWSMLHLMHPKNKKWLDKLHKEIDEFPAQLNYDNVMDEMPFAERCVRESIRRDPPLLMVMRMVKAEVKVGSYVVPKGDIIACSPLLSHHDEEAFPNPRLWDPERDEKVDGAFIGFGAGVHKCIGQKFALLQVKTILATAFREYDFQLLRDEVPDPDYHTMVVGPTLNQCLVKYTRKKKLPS

SMILES	Kd
O=C(N[C@@H](Cn1ccnc1)c1ccc(Cl)cc1Cl)c1ccc(-c2nnc(-c3ccccc3)o2)cc1	8.3 nM

Test system: Trypanosoma cruzi
Test: Antiparasitic activity against GFP-expressing Trypanosoma cruzi Y amastigote formss infected in cardiomyocytes assessed as reduction in rate of parasite multiplication within infected cardiomyocytes measured at 72 hrs post infection by fluorescence microscopy
Type: functional, organism-based
Conditions: not given
Outline: as §1

SMILES	EC50
O=C(N[C@@H](Cn1ccnc1)c1ccc(Cl)cc1Cl)c1ccc(-c2nnc(-c3ccccc3)o2)cc1	4 nM

Molecular target: Putative lanosterol 14-alpha-demethylase (Leishmania infantum, UniProt A2TEF2)
Test: Binding affinity to Leishmania infantum CYP51 expressed in Escherichia coli
Conditions: not given
Outline: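 Purified E. coli-expressed L. infantum CYP51 at 0.5 μM is titrated with ligand at 0.1–1 μM in 5 cm path cuvettes. Difference-spectrum absorbance change Δ(A430−A411) is plotted against ligand concentration. Apparent Kd comes from a Morrison (quadratic) tight-binding fit by nonlinear regression.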

Putative lanosterol 14-alpha-demethylase, sequence (A2TEF2 whole entry): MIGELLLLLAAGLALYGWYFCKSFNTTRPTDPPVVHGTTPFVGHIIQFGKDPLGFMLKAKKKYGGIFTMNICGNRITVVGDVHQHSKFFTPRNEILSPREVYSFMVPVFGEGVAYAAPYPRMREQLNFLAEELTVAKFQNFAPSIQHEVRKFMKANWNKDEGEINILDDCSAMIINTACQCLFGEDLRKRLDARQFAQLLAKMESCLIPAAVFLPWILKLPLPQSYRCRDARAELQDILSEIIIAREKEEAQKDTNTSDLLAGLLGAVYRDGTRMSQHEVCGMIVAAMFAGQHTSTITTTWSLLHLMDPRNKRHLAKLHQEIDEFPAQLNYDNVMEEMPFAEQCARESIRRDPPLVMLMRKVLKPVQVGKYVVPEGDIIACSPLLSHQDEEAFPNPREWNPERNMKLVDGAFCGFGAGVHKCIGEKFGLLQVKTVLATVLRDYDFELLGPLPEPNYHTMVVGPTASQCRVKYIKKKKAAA

SMILES	Kd
O=C(N[C@@H](Cn1ccnc1)c1ccc(Cl)cc1Cl)c1ccc(-c2nnc(-c3ccccc3)o2)cc1	2 nM
